Series [1] has as its system Rattus norvegicus. As to the kind of experiment: Inhibition of cholesterol synthesis in Wistar rat at 3 mg/kg, po administered as single dose prior to [14C]mevalonolactone injection measured after 1 hr by liquid scintillation counting.
A further series has as its system Hepatocyte. As to the kind of experiment: Inhibition of cholesterol synthesis in rat hepatocytes assessed as formation of cholesterol using [14C]mevalonolactone as substrate after 1 hr by liquid scintillation counting. It is filed as functional, cell-based.
Series [2] can be described thus: Lipophilicity, log D of the compound at pH 7.4. Format: physicochemical. Conditions: buffer.
A further series deals with T1, Squalene synthase (Rattus norvegicus, UniProt Q02769).
T1 sequence (Q02769 whole entry): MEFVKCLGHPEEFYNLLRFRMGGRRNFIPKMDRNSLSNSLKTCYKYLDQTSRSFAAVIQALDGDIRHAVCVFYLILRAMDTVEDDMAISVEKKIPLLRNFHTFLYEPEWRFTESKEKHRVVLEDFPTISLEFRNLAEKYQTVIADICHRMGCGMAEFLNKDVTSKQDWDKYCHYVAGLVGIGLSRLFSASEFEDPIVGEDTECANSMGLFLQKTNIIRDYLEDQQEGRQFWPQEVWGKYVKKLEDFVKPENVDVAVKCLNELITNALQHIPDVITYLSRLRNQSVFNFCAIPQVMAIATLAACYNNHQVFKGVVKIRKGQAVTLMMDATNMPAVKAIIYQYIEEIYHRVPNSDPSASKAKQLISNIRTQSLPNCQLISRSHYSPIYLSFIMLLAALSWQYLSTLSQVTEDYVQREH
In words: Inhibition of rat hepatic microsomal squalene synthase using [3H]FPP as substrate after by scintillation spectrophotometry.

The subject of series [3] is Rattus norvegicus. In words: Inhibition of cholesterol synthesis in Wistar rat at 3 mg/kg, po in presence of [14C]acetic acid. Format: functional, organism-based. Also noted: dose 3 mg/kg. Put shortly:
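Rats given a single 3 mg/kg oral dose; hepatic cholesterol synthesis inhibition expressed as % at 1 h post-dose.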

Series [4] relates to marmosets. In words: Reduction in total cholesterol level in marmosets at 30 mg/kg/day, po for 7 days. Also noted: scale not given: the % may be the effect or the level left. It is filed as functional, Callitrichinae sp. Put shortly:
(§1)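 Marmosets dosed orally at 30 mg/kg/day for 7 days. Plasma total, non-HDL and HDL cholesterol and triglyceride reported as mean percentage change from each animal's initial values (n = 7, 8). Significance was tested against initial values.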

The subject of series [5] is Rattus norvegicus. As to the kind of experiment: Inhibition of cholesterol synthesis in po dosed Wistar rat administered as single dose prior to [14C]mevalonolactone injection measured after 7 hrs by liquid scintillation counting. Format: functional.
Series [6] deals with Rattus norvegicus. As to the kind of experiment: Inhibition of cholesterol synthesis in Wistar rat at 1 mg/kg, po administered as single dose prior to [14C]mevalonolactone injection measured after 7 hrs by liquid scintillation counting. It is filed as functional. Put shortly: (§2)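 Rats given a single oral dose of 1 mg/kg; hepatic cholesterol synthesis inhibition (%) determined at 1, 4 and 7 h after dosing.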

In series [7] the test system is marmosets. In words: Reduction in HDL cholesterol level in marmosets at 30 mg/kg/day, po for 7 days. It is filed as functional, Callitrichinae sp. Also noted: scale not given: the % may be the effect or the level left. Put shortly: as §1
Series [8] concerns marmosets. As to the kind of experiment: Reduction in triglyceride level in marmosets at 30 mg/kg/day, po for 7 days. It is filed as functional, Callitrichinae sp. Also noted: scale not given: the % may be the effect or the level left. In short, it runs like this:
as §1

Series [9] concerns Rattus norvegicus. In words: Inhibition of cholesterol synthesis in Wistar rat at 1 mg/kg, po administered as single dose prior to [14C]mevalonolactone injection measured after 4 hrs by liquid scintillation counting. Format: functional. Put shortly: as §2
Series [10] deals with Rattus norvegicus. In words: Inhibition of cholesterol synthesis in Wistar rat at 1 mg/kg, po administered as single dose prior to [14C]mevalonolactone injection measured after 1 hr by liquid scintillation counting. Format: functional. In short, it runs like this: as §2
The test system of series [11] is marmosets. In words: Reduction in non-HDL cholesterol level in marmosets at 30 mg/kg/day, po for 7 days. Details: scale not given: the % may be the effect or the level left. Format: functional, Callitrichinae sp. Put shortly: as §1
The test system of series [12] is Rattus norvegicus. In words: Drug uptake in rats liver assessed per gram of tissue at 3 mg/kg, po administered as single dose measured at 1 hr.
The subject of series [13] is Rattus norvegicus. In words: Partition co-efficient, Kp in rats liver assessed per gram of tissue at 3 mg/kg, po administered as single dose measured at 1 hr.

Calls of active or inactive are those of the source. The calls are words filed in the database; no cut-off is given here.

In general, inhibition in vivo refers to the drop in the measured response relative to a control, in per cent. As a reminder, the IC50 is the point on the concentration scale where inhibition reaches its midpoint. Usually logD stands for the decadic logarithm of the distribution of all forms, ionised or not, between an organic phase and buffer at a given pH. In the series with Rattus norvegicus [1], `COc1cccc([C@H]2O[C@H](CCn3cc(C(=O)O)cn3)c3nnc(C)n3-c3ccc(Cl)cc32)c1OC` (relative stereo) came in with an inhibition in vivo at 3 mg/kg of 30%. For the same compound, the IC50 stood at 290 nM with Hepatocyte and 36 nM at Squalene synthase. In series [2], the pH-dependent lipophilicity (logD) is -0.4.

`CC(C)c1c(C(=O)Nc2ccccc2)c(-c2ccccc2)c(-c2ccc(F)cc2)n1CC[C@@H](O)C[C@@H](O)CC(=O)O`: the inhibition result in the series on Rattus norvegicus [3] is “Active”.

As a reminder, the ED50 is the dose that gives a 50% effect, or the effect in half of the subjects. `COc1cccc([C@H]2O[C@H](CC(=O)O)c3nnc(C(F)(F)F)n3-c3ccc(Cl)cc32)c1Cl`: the inhibition result with Rattus norvegicus [3] was “Active”. For the same compound, the Activity was 39% with marmosets [4], 16% in the series on marmosets [7], 24% with marmosets [8] and 53% in the series with marmosets [11]. Besides, the 50% inhibitory concentration (IC50) amounted to 19 nM with Hepatocyte and 1.1 nM against Squalene synthase. The 50% effect level in the series on Rattus norvegicus [5] (ED50) was put at a dose of 0.11 mg/kg. In addition, the figures for the inhibition in vivo at 1 mg/kg with Rattus norvegicus [6], in the series with Rattus norvegicus [9] and in the series on Rattus norvegicus [10] were 55%, 77% and 93%, respectively.

As for `COc1cccc([C@H]2O[C@H](CC(=O)O)c3nnc(C(F)(F)F)n3-c3ccc(Cl)cc32)c1OC`, the Activity in the series with marmosets [4] is reported as 29%; with marmosets [7] it was 3%; in the series on marmosets [8], 29%; in the series on marmosets [11], 44%. Further, the half-inhibitory concentration (IC50) in the series on Hepatocyte came out at 38 nM; against Squalene synthase, 1.6 nM. The inhibition in vivo at 1 mg/kg with Rattus norvegicus [6] was determined as 45%; in the series on Rattus norvegicus [9] it was 78%; in the series with Rattus norvegicus [10] it was 88%. Further, the concentration at 1 h in the series with Rattus norvegicus [12] came to 1040 ng/g. The Kp at 1 h with Rattus norvegicus [13] was found to be 66.

In the case of `COc1cccc([C@H]2O[C@H](CCn3cc(C(=O)O)cn3)c3nnc(C(C)C)n3-c3ccc(Cl)cc32)c1OC` (relative stereo), the inhibition in vivo at 3 mg/kg in the series with Rattus norvegicus [1] was determined as 15%. For the same compound, the IC50 is 91 nM in the series on Hepatocyte and 11 nM on Squalene synthase. In [2], this compound came in with a logD of 0.37.

For `COc1cccc([C@H]2O[C@H](CCn3cc(C(=O)O)cn3)c3nnc(C(F)(F)F)n3-c3ccc(Cl)cc32)c1OC` (relative stereo), in the series with Rattus norvegicus [1], the inhibition in vivo at 3 mg/kg worked out at 71%. In addition, the figures for the IC50 in the series on Hepatocyte and against Squalene synthase were 130 nM and 3.2 nM, respectively. This compound registered a logD in series [2] of 0.83.

As to `COc1cccc([C@H]2O[C@H](CC(=O)O)c3nnc(C(F)(F)F)n3-c3ccc(Cl)cc32)c1OC(F)(F)F`, the IC50 is 28 nM in the series with Hepatocyte and 0.7 nM on Squalene synthase. In addition, the inhibition in vivo at 1 mg/kg turned out to be 48% in the series on Rattus norvegicus [6], 67% in the series on Rattus norvegicus [9] and 77% with Rattus norvegicus [10].

For `CCc1c(OC)cccc1[C@H]1O[C@H](CC(=O)O)c2nnc(C(F)(F)F)n2-c2ccc(Cl)cc21`, the IC50 was found to be 18 nM with Hepatocyte and 0.36 nM against Squalene synthase. Further, the inhibition in vivo at 1 mg/kg in the series on Rattus norvegicus [6] amounted to 21%; with Rattus norvegicus [9], 57%; in the series with Rattus norvegicus [10] it was 76%.

On to `COc1cccc([C@H]2O[C@H](CC(=O)O)c3nnc(C(F)(F)F)n3-c3ccc(Cl)cc32)c1C`, for which the Activity with marmosets [4] stood at 32%; with marmosets [7] it was 8%; in the series on marmosets [8] it was 34%; with marmosets [11], 42%. The figures for the IC50 with Hepatocyte and against Squalene synthase were 46 nM and 0.85 nM, respectively. In addition, the results for the inhibition in vivo at 1 mg/kg in the series with Rattus norvegicus [6], in the series with Rattus norvegicus [9] and with Rattus norvegicus [10] were 45%, 69% and 87%, respectively.

In the case of `COc1cccc([C@H]2O[C@H](CC(=O)N3CCC(CC(=O)O)CC3)C(=O)N(CC(C)(C)COC(C)=O)c3ccc(Cl)cc32)c1OC` [LAPAQUISTAT ACETATE], the Activity with marmosets [4] is given as 17%; with marmosets [7] it was 10%; in the series with marmosets [8], 25%; in the series on marmosets [11], 19%. Also, in the series with Rattus norvegicus [5], it took a dose of 3.8 mg/kg to reach the 50% effect level (ED50).

In the series on Rattus norvegicus [1], `COc1cccc([C@H]2O[C@H](CCn3cc(C(=O)O)cn3)c3nnc(CF)n3-c3ccc(Cl)cc32)c1OC` (relative stereo) returned an inhibition in vivo at 3 mg/kg of 48%. Also, the IC50 was 77 nM in the series on Hepatocyte and 6 nM on Squalene synthase.
